Test results taken from paper PMC8473721 (Journal of Inflammation Research, 2021).

Test system: MCF-7 human breast tumor xenograft
Experiment: In vivo anticancer activity in human breast tumor xenograft model
Design: species or system female nude (nu/nu) mice
Conditions: 10 mg/kg BW
Summary of the method: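 Female nu/nu mice (6~7 weeks) were given about 1.5×10^7 MCF-7 cells subcutaneously in the dorsal back, in medium:Matrigel 1:1. Estradiol cyclopentyl propionate (100 µg/mouse) was given s.c. twice weekly. Once tumors reached ≥5 mm, mice were randomised, six per group, to 5 mg/kg BW test compound for 45 days, paclitaxel 10 mg/kg, or vehicle. Tumor size, BW and toxicity signs were recorded every 4 days.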

Structure (SMILES): CC(=O)O[C@H]1C(=O)[C@@]2(C)[C@H]([C@H](OC(=O)c3ccccc3)[C@]3(O)C[C@H](OC(=O)[C@H](O)[C@@H](NC(=O)c4ccccc4)c4ccccc4)C(C)=C1C3(C)C)[C@]1(OC(C)=O)CO[C@@H]1C[C@@H]2O [paclitaxel]
- tumor growth: significantly (p<0.001) inhibited tumor growth
